Data from ChEMBL document CHEMBL1156731, “Antifungal activity of synthetic di(hetero)arylamines based on the benzo[b]thiophene moiety” (2008).
Converted amounts (≈) assume the structure as drawn.

Key:
Format in all cases: functional
Pichia kudriavzevii = assay: Antifungal activity against Candida krusei ATCC 6258 after 48 hrs by broth macrodilution method; details: ATCC 6258, 48 h
Summary of the method: (§1)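 Yeasts grown 1 day on SDA at 37 °C, subcultured, suspended in saline and diluted in MOPS-buffered RPMI 1640 (pH 7.0) to 1-2 × 10^3 CFU/mL. Broth macrodilution per CLSI M27-A2, twofold dilutions 200-0.8 µg/mL (DMSO ≤2% final), aerobic, 37 °C, 48 h. MIC = 80% turbidity reduction vs drug-free control; MFC from SDA subculture at 37 °C. Three independent experiments in duplicate.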

Candida tropicalis = assay: Antifungal activity against Candida tropicalis ATCC 13803 after 48 hrs by broth macrodilution method; details: ATCC 13803, 48 h; summary of the method: as §1
Candida albicans [1] = assay: Antifungal activity against Candida albicans D5 after 48 hrs by broth macrodilution method; summary of the method: as §1
Nakaseomyces glabratus = assay: Antifungal activity against Candida glabrata D10R after 48 hrs by broth macrodilution method
Summary of the method: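 Broth macrodilution per CLSI M27-A2 (minor modifications). Inoculum 1-2 × 10^3 CFU/mL in RPMI 1640 with L-glutamine, MOPS-buffered 0.165 M, pH 7.0. Twofold dilutions 200-0.8 µg/mL from DMSO stock (final DMSO ≤2%). Aerobic, 37 °C, 48 h. MIC = lowest concentration giving 80% turbidity reduction versus drug-free control. Three independent experiments in duplicate.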

Epidermophyton floccosum = assay: Antifungal activity against Epidermophyton floccosum FF9 after 5 days by broth macrodilution method; details: 120 h
Summary of the method: (§2)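 Dermatophytes grown 5 days on SDA at 30 °C, subcultured. Conidial suspensions in saline were adjusted in MOPS-buffered RPMI 1640 (pH 7.0) to 1-2 × 10^4 CFU/mL. Macrodilution adapted from CLSI M38-A with 200-0.8 µg/mL twofold dilutions (DMSO ≤2%), incubated at 30 °C for 5 days. MIC at 80% turbidity reduction vs control; MFC by SDA subculture at 30 °C. Triplicate experiments in duplicate.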

Trichophyton rubrum = assay: Antifungal activity against Trichophyton rubrum FF5 after 5 days by broth macrodilution method; details: 120 h; summary of the method: as §2
[2] = test system: Trichophyton mentagrophytes; assay: Antifungal activity against Trichophyton mentagrophytes FF7 after 5 days by broth macrodilution method; details: 120 h; summary of the method: as §2
Microsporum canis = assay: Antifungal activity against Microsporum canis FF1 after 5 days by broth macrodilution method; details: 120 h; summary of the method: as §2
Nannizzia gypsea = assay: Antifungal activity against Microsporum gypseum FF3 after 5 days by broth macrodilution method; details: 120 h; summary of the method: as §2
Aspergillus flavus = assay: Antifungal activity against Aspergillus flavus F44 after 3 days by broth macrodilution method; details: 72 h
Summary of the method: (§3)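 Aspergillus inoculum from 3-day SDA subcultures at 30 °C; conidial suspension in 0.85% saline, diluted in RPMI 1640 (L-glutamine, no bicarbonate, 0.165 M MOPS, pH 7.0) to 1-2 × 10^4 CFU/mL. Twofold dilutions 200-0.8 µg/mL from DMSO stock (final DMSO ≤2%); macrodilution per CLSI M38-A, 30 °C, 3 days. MIC = lowest concentration giving 80% turbidity reduction vs drug-free control; MFC by subculture on SDA. Three independent experiments in duplicate.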

Aspergillus fumigatus = assay: Antifungal activity against Aspergillus fumigatus ATCC 46645 after 3 days by broth macrodilution method; details: ATCC 46645, 72 h; summary of the method: as §3
Aspergillus niger = assay: Antifungal activity against Aspergillus niger ATCC 16404 after 3 days by broth macrodilution method; details: ATCC 16404, 72 h; summary of the method: as §3
Candida albicans [3] = assay: Antifungal activity against Candida albicans ATCC 10231 after 48 hrs by broth macrodilution method; details: ATCC 10231, 48 h; summary of the method: as §1

CCOC(=O)c1sc2ccccc2c1Nc1ccc(OC)cc1OC
MFC (Pichia kudriavzevii): > 200 µg/mL
MIC (Pichia kudriavzevii): > 200 µg/mL
MFC (Candida tropicalis): > 200 µg/mL
MIC (Candida tropicalis): > 200 µg/mL
MFC (Candida albicans [1]): > 200 µg/mL
MIC (Candida albicans [1]): > 200 µg/mL
MFC (Nakaseomyces glabratus): > 200 µg/mL
MIC (Nakaseomyces glabratus): > 200 µg/mL
MFC (Epidermophyton floccosum): > 200 µg/mL
MIC (Epidermophyton floccosum): > 200 µg/mL
MFC (Trichophyton rubrum): > 200 µg/mL
MIC (Trichophyton rubrum): > 200 µg/mL
MFC [2]: > 200 µg/mL
MIC [2]: > 200 µg/mL
MFC (Microsporum canis): > 200 µg/mL
MIC (Microsporum canis): > 200 µg/mL
MFC (Nannizzia gypsea): > 200 µg/mL
MIC (Nannizzia gypsea): > 200 µg/mL
MFC (Aspergillus flavus): > 200 µg/mL
MIC (Aspergillus flavus): > 200 µg/mL
MFC (Aspergillus fumigatus): > 200 µg/mL
MIC (Aspergillus fumigatus): > 200 µg/mL
MFC (Aspergillus niger): > 200 µg/mL
MIC (Aspergillus niger): > 200 µg/mL
MFC (Candida albicans [3]): > 200 µg/mL
MIC (Candida albicans [3]): > 200 µg/mL

OC(Cn1cncn1)(Cn1cncn1)c1ccc(F)cc1F [FLUCONAZOLE]
MFC (Pichia kudriavzevii): 64 µg/mL (≈ 209 µM)
MIC (Pichia kudriavzevii): 64 µg/mL (≈ 209 µM)
MFC (Candida tropicalis): > 128 µg/mL
MIC (Candida tropicalis): 4 µg/mL (≈ 13.1 µM)
MFC (Candida albicans [1]): > 128 µg/mL
MIC (Candida albicans [1]): > 128 µg/mL
MFC (Nakaseomyces glabratus): 32 µg/mL (≈ 104 µM)
MIC (Nakaseomyces glabratus): 32 µg/mL (≈ 104 µM)
MFC (Epidermophyton floccosum): 16 µg/mL (≈ 52.2 µM)
MIC (Epidermophyton floccosum): 16 µg/mL (≈ 52.2 µM)
MFC (Trichophyton rubrum): 32 µg/mL (≈ 104 µM)
MIC (Trichophyton rubrum): 16 µg/mL (≈ 52.2 µM)
MFC [2]: 32 µg/mL (≈ 104 µM)
MIC [2]: 16 µg/mL (≈ 52.2 µM)
MFC (Microsporum canis): 128 µg/mL (≈ 418 µM)
MIC (Microsporum canis): 128 µg/mL (≈ 418 µM)
MFC (Nannizzia gypsea): > 128 µg/mL
MIC (Nannizzia gypsea): > 128 µg/mL
MFC (Candida albicans [3]): > 128 µg/mL
MIC (Candida albicans [3]): 1 µg/mL (≈ 3.27 µM)

CCOC(=O)c1sc2ccccc2c1Nc1ccc(F)cc1
MFC (Pichia kudriavzevii): > 200 µg/mL
MIC (Pichia kudriavzevii): > 200 µg/mL
MFC (Candida tropicalis): > 200 µg/mL
MIC (Candida tropicalis): > 200 µg/mL
MFC (Candida albicans [1]): > 200 µg/mL
MIC (Candida albicans [1]): > 200 µg/mL
MFC (Nakaseomyces glabratus): > 200 µg/mL
MIC (Nakaseomyces glabratus): > 200 µg/mL
MFC (Epidermophyton floccosum): > 200 µg/mL
MIC (Epidermophyton floccosum): > 200 µg/mL
MFC (Trichophyton rubrum): > 200 µg/mL
MIC (Trichophyton rubrum): > 200 µg/mL
MFC [2]: > 200 µg/mL
MIC [2]: > 200 µg/mL
MFC (Microsporum canis): > 200 µg/mL
MIC (Microsporum canis): > 200 µg/mL
MFC (Nannizzia gypsea): > 200 µg/mL
MIC (Nannizzia gypsea): > 200 µg/mL
MFC (Aspergillus flavus): > 200 µg/mL
MIC (Aspergillus flavus): > 200 µg/mL
MFC (Aspergillus fumigatus): > 200 µg/mL
MIC (Aspergillus fumigatus): > 200 µg/mL
MFC (Aspergillus niger): > 200 µg/mL
MIC (Aspergillus niger): > 200 µg/mL
MFC (Candida albicans [3]): > 200 µg/mL
MIC (Candida albicans [3]): > 200 µg/mL

CCOC(=O)c1sc2ccccc2c1Nc1cccnc1
MFC (Pichia kudriavzevii): > 200 µg/mL
MIC (Pichia kudriavzevii): > 200 µg/mL
MFC (Candida tropicalis): > 200 µg/mL
MIC (Candida tropicalis): > 200 µg/mL
MFC (Candida albicans [1]): > 200 µg/mL
MIC (Candida albicans [1]): > 200 µg/mL
MFC (Nakaseomyces glabratus): > 200 µg/mL
MIC (Nakaseomyces glabratus): > 200 µg/mL
MFC (Epidermophyton floccosum): > 50 µg/mL
MIC (Epidermophyton floccosum): 6.25 µg/mL (≈ 20.9 µM)
MFC (Trichophyton rubrum): > 50 µg/mL
MIC (Trichophyton rubrum): 3.13 µg/mL (≈ 10.5 µM)
MFC [2]: > 50 µg/mL
MIC [2]: 3.13 µg/mL (≈ 10.5 µM)
MFC (Microsporum canis): > 50 µg/mL
MIC (Microsporum canis): 3.13 µg/mL (≈ 10.5 µM)
MFC (Nannizzia gypsea): > 50 µg/mL
MIC (Nannizzia gypsea): 6.25 µg/mL (≈ 20.9 µM)
MFC (Aspergillus flavus): > 200 µg/mL
MIC (Aspergillus flavus): > 200 µg/mL
MFC (Aspergillus fumigatus): > 200 µg/mL
MIC (Aspergillus fumigatus): > 200 µg/mL
MFC (Aspergillus niger): > 200 µg/mL
MIC (Aspergillus niger): > 200 µg/mL
MFC (Candida albicans [3]): > 200 µg/mL
MIC (Candida albicans [3]): > 200 µg/mL
